Data: PMC5788414 (Journal of Medicinal Chemistry, 2017)
One block for each compound: values may come before it. Peptide text beside a SMILES is read from it. * marks the point of attachment. Cbz = O=C(OCc1ccccc1)*

How the values were obtained:
[1] = test system: BRD2, BRD3, and BRD4 proteins; assay: Western blotting of BET protein levels in RS4; format: cell-based, human; conditions: RS4;11 cells; for Effect of pretreatment on degradation of BRD2, BRD3, and BRD4 induced by 23: 2 h pretreatment, then 3 h treatment with 23 at 1 nM
[2] = test system: RS4;11 acute leukemia cell line; assay: Cell growth inhibition; format: cell-based, human; conditions: for times less potent than 23 in cell growth inhibition: comparator 23
BRD3 = BRD3 (Homo sapiens, UniProt Q15059); assay: Western blotting of BRD3 protein level in RS4; format: cell-based; conditions: RS4;11 cells, 3 h treatment, Western blot
Procedure, shortened: (§1)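 RS4;11 cells (2 × 10⁶/well) were treated with the test compound at the indicated concentrations for 3 h or 24 h. Cells were lysed in RIPA buffer with protease inhibitors. Lysate (20 μg per lane) was separated by SDS–PAGE, blotted onto PVDF, and probed with BRD2, BRD3 and BRD4 antibodies, with GAPDH as the loading control.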

BRD2 = BRD2 (Homo sapiens, UniProt P25440); assay: Western blotting of BRD2 protein level in RS4; format: cell-based; conditions: RS4;11 cells, 3 h treatment, Western blot
Procedure, shortened: as §1

BRD4 = BRD4 (Homo sapiens, UniProt O60885); assay: Western blotting of BRD4 protein level in RS4; format: cell-based; conditions: RS4;11 cells, 3 h treatment, Western blot
Procedure, shortened: as §1

[3] = test system: MOLM-13 acute leukemia cell line; assay: Cell growth inhibition; format: cell-based, human; conditions: MOLM13; comparator 23
MOLM-13 cell line [4] = assay: Cell cycle arrest by flow cytometry; format: cell-based, human; conditions: MOLM-13, 24 h
Procedure, shortened: (§2)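 Cell cycle was read by propidium iodide staining and flow cytometry after 24 h exposure to the test compound at the indicated concentrations. RS4;11 or MOLM-13 cells were cultured in RPMI 1640 with 10% FBS and 1% penicillin–streptomycin at 37 °C, 5% CO₂, and used within three months of thawing.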

RS4;11 cell line [5] = assay: Cell cycle arrest by flow cytometry; format: cell-based, human; conditions: RS4;11, 24 h
Procedure, shortened: as §2

RS4;11 cell line [6] = assay: Apoptosis induction by flow cytometry; format: cell-based, human; conditions: RS4;11, 24 h treatment
Procedure, shortened: (§3)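 RS4;11 or MOLM-13 cells were grown in RPMI 1640 with 10% FBS and 1% penicillin–streptomycin at 37 °C, 5% CO₂, and used within three months of thawing. Cells were treated with the test compound at the indicated concentrations for 24 h. They were then stained with annexin V and propidium iodide and analysed by flow cytometry.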

BRD2, BRD3, and BRD4 = assay: FP-based competitive binding assays, BET proteins overall; conditions: binding to BRD2, BRD3, BRD4
MOLM-13 cell line [7] = assay: Apoptosis induction by flow cytometry; format: cell-based, human; conditions: MOLM-13, 24 h treatment
Procedure, shortened: as §3

c-Myc = assay: Western blotting of c-Myc level in RS4; format: cell-based, human; conditions: RS4;11 cells, 24 h treatment, Western blot
Procedure, shortened: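 RS4;11 cells (2 × 10⁶/well) were exposed for 24 h to the test compound at the indicated concentrations. Cells were lysed in RIPA buffer with protease inhibitors. Lysate (20 μg per lane) was separated by SDS–PAGE, transferred to PVDF, and immunoblotted for c-Myc, with GAPDH as the loading control.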

BRD2, sequence (P25440 whole entry): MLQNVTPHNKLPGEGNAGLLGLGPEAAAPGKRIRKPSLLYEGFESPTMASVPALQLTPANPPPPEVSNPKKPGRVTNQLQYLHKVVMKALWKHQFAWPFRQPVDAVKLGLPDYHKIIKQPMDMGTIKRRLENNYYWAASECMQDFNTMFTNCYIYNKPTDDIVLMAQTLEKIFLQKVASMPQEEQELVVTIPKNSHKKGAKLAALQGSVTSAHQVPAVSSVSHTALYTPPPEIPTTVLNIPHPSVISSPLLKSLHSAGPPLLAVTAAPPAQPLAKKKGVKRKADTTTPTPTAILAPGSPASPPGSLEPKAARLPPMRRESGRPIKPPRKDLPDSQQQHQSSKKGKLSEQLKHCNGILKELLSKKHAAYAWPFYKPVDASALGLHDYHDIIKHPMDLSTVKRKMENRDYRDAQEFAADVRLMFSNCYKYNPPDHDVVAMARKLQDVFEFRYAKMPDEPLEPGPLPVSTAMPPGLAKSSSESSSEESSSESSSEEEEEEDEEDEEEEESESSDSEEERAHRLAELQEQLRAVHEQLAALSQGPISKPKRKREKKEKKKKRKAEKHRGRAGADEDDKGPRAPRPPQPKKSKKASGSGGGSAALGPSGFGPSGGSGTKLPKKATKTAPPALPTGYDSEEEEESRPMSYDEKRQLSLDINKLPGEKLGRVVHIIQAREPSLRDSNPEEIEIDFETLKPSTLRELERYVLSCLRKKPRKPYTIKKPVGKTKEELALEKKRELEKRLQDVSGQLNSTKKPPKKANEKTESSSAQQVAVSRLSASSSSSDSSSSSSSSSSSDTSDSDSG
BRD3, sequence (Q15059 whole entry): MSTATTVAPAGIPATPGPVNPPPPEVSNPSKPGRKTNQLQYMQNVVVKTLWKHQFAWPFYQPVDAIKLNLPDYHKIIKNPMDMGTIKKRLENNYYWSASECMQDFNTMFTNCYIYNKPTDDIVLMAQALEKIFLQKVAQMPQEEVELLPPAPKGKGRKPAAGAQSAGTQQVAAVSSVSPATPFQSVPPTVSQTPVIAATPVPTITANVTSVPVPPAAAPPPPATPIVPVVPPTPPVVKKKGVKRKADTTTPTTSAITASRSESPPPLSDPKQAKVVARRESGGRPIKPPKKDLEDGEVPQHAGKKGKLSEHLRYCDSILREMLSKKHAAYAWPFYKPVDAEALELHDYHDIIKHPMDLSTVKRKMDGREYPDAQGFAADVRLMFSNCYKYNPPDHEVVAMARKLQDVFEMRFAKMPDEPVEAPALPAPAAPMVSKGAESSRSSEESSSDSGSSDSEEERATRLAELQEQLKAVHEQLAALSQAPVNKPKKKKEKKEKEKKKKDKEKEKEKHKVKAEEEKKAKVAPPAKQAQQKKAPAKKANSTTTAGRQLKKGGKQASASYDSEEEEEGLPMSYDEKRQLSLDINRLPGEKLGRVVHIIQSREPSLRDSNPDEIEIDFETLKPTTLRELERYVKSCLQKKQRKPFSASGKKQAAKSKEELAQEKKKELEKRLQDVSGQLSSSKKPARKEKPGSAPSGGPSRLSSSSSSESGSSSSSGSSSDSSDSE

Compound: CC(C)C[C@@H](C=O)NC(=O)[C@H](CC(C)C)NC(=O)[C@H](CC(C)C)NC(=O)OCc1ccccc1 [MG-132, reference compound] (Cbz-Leu-Leu-Leu-aldehyde)
Effect of pretreatment on degradation of BRD2, BRD3, and BRD4 induced by 23 [1]: completely block

Compound: CCn1nc(C2CC2)cc1Nc1nc(C(=O)NCCCCCc2cccc3c2CN(C2CCC(=O)N(C)C2=O)C3=O)nc2[nH]c3cc(-c4c(C)noc4C)c(OC)cc3c12 (centres unmarked) [Compound 26, 4-((3-Cyclopropyl-1-ethyl-1H-pyrazol-5-yl)amino)-7-(3,5-dimethylisoxazol-4-yl)-6-methoxy-N-(5-(2-(1-methyl-2,6-dioxopiperidin-3-yl)-1-oxoisoindolin-4-yl)pentyl)-9H-pyrimido[4,5-b]indole-2-carboxamide]
Effect on the level of BRD2, BRD3, and BRD4 proteins ([1]; 3 h treatment, Western blot): fails to induce degradation | times less potent than 23 in cell growth inhibition [2]: > 600 times

Lowest concentration effective in decreasing the level of BRD3 protein (BRD3): 10 nM | Lowest concentration effective in decreasing the level of BRD2 protein (BRD2): less potent and effective | Lowest concentration effective in decreasing the level of BRD4 protein (BRD4): 10 nM
Compound: CCn1nc(C2CC2)cc1Nc1nc(C(=O)NCCCc2cccc3c2CN(C2CCC(=O)NC2=O)C3=O)nc2[nH]c3cc(-c4c(C)noc4C)c(OC)cc3c12 (centres unmarked) [Compound 25, 4-((3-Cyclopropyl-1-ethyl-1H-pyrazol-5-yl)amino)-7-(3,5-dimethylisoxazol-4-yl)-N-(3-(2-(2,6-dioxopiperidin-3-yl)-1-oxoisoindolin-4-yl)propyl)-6-methoxy-9H-pyrimido[4,5-b]indole-2-carboxamide]
times less potent than 23 in cell growth inhibition [2]: 188 times

Compound: CCn1nc(C2CC2)cc1Nc1nc(C(=O)NCCCCNC(=O)COc2cccc3c2C(=O)N(C2CCC(=O)NC2=O)C3=O)nc2[nH]c3cc(-c4c(C)noc4C)c(OC)cc3c12 (centres unmarked) [Compound 9, 4-((3-Cyclopropyl-1-ethyl-1H-pyrazol-5-yl)amino)-7-(3,5-dimethylisoxazol-4-yl)-N-(4-(2-((2-(2,6-dioxopiperidin-3-yl)-1,3-dioxoisoindolin-4-yl)oxy)acetamido)butyl)-6-methoxy-9H-pyrimido[4,5-b]indole-2-carboxamide]
Lowest concentrations effective in decreasing the level of BRD2, BRD3, and BRD4 proteins ([1]; 3 h treatment, Western blot): 3 to 10 nM | times more potent than 8 in cell growth inhibition ([2]; comparator 8): 6 times

Compound: Nc1cccc2c1CN(C1CCC(=O)NC1=O)C2=O (centres unmarked) [lenalidomide, reference compound]
Effect of pretreatment on degradation of BRD2, BRD3, and BRD4 induced by 23 [1]: effectively blocks

Compound: COc1cc2c(cc1-c1c(C)noc1C)[nH]c1nc(C(=O)NCCCCCc3cccc4c3CN(C3CCC(=O)NC3=O)C4=O)ncc12 (centres unmarked) [Compound 27, 7-(3,5-Dimethylisoxazol-4-yl)-N-(5-(2-(2,6-dioxopiperidin-3-yl)-1-oxoisoindolin-4-yl)pentyl)-6-methoxy-9H-pyrimido[4,5-b]indole-2-carboxamide]
times less potent than 23 in cell growth inhibition [2]: > 10 000 times | times less potent than 23 in cell growth inhibition [3]: > 400 times

Lowest concentration effective in decreasing the level of BRD3 protein (BRD3): 0.1 nM | Lowest concentration effective in decreasing the level of BRD2 protein (BRD2): 0.3 nM | Lowest concentration effective in decreasing the level of BRD4 protein (BRD4): 0.3 nM
Compound: CCn1nc(C2CC2)cc1Nc1nc(C(=O)NCCCCCCc2cccc3c2CN(C2CCC(=O)NC2=O)C3=O)nc2[nH]c3cc(-c4c(C)noc4C)c(OC)cc3c12 (centres unmarked) [Compound 21, 4-((3-Cyclopropyl-1-ethyl-1H-pyrazol-5-yl)amino)-7-(3,5-dimethylisoxazol-4-yl)-N-(6-(2-(2,6-dioxopiperidin-3-yl)-1-oxoisoindolin-4-yl)hexyl)-6-methoxy-9H-pyrimido[4,5-b]indole-2-carboxamide]

Compound: NS(=O)(=O)OC[C@@H]1C[C@@H](n2ccc3c(N[C@H]4CCc5ccccc54)ncnc32)C[C@@H]1O [MLN4924, reference compound]
Effect of pretreatment on degradation of BRD2, BRD3, and BRD4 induced by 23 [1]: completely block

Lowest concentration effective in decreasing the level of BRD3 protein (BRD3): 1 nM | Lowest concentration effective in decreasing the level of BRD2 protein (BRD2): 3 nM | Lowest concentration effective in decreasing the level of BRD4 protein (BRD4): 3 nM
Compound: CCn1nc(C2CC2)cc1Nc1nc(C(=O)NCCCCc2cccc3c2CN(C2CCC(=O)NC2=O)C3=O)nc2[nH]c3cc(-c4c(C)noc4C)c(OC)cc3c12 (centres unmarked) [Compound 24, 4-((3-Cyclopropyl-1-ethyl-1H-pyrazol-5-yl)amino)-7-(3,5-dimethylisoxazol-4-yl)-N-(4-(2-(2,6-dioxopiperidin-3-yl)-1-oxoisoindolin-4-yl)butyl)-6-methoxy-9H-pyrimido[4,5-b]indole-2-carboxamide]
times less potent than 23 in cell growth inhibition [2]: 19 times

times more potent than 1 or 2 in binding (BRD2, BRD3, and BRD4; comparator 1 or 2): > 10 times
Compound: CCn1nc(C2CC2)cc1Nc1nc(C(=O)NC)nc2[nH]c3cc(-c4c(C)noc4C)c(OC)cc3c12 [Compound 8, 4-((3-Cyclopropyl-1-ethyl-1H-pyrazol-5-yl)amino)-7-(3,5-dimethylisoxazol-4-yl)-6-methoxy-N-methyl-9H-pyrimido[4,5-b]indole-2-carboxamide]
Concentration effective in inducing cell cycle arrest (MOLM-13 cell line [4]): 30 to 100 nM | Effect of pretreatment on degradation of BRD2, BRD3, and BRD4 induced by 23 [1]: effectively blocks | Effect on the level of BRD2–4 proteins ([1]; 3 h, at both 100 and 300 nM): fails to decrease | Effect on the level of BRD2–4 proteins ([1]; 24 h, all concentrations tested (30–1000 nM)): no effect | Concentration effective in inducing cell cycle arrest (RS4;11 cell line [5]): 30 nM | Concentration inducing robust apoptosis (RS4;11 cell line [6]): > 300 nM | Concentration inducing robust apoptosis (MOLM-13 cell line [7]): > 300 nM | Concentration effectively down-regulating the level of c-Myc (c-Myc): 300 to 1000 nM

times less potent than 8 in binding affinity (BRD2, BRD3, and BRD4; comparator 8): > 100 times
Compound: CNC(=O)c1ncc2c(n1)[nH]c1cc(-c3c(C)noc3C)c(OC)cc12 [Compound 28, 7-(3,5-Dimethylisoxazol-4-yl)-6-methoxy-N-methyl-9H-pyrimido[4,5-b]indole-2-carboxamide]

Compound: CCn1nc(C2CC2)cc1Nc1nc(C(=O)NCCCCCCCNc2cccc3c2C(=O)N(C2CCC(=O)NC2=O)C3=O)nc2[nH]c3cc(-c4c(C)noc4C)c(OC)cc3c12 (centres unmarked) [Compound 12, 4-((3-Cyclopropyl-1-ethyl-1H-pyrazol-5-yl)amino)-7-(3,5-dimethylisoxazol-4-yl)-N-(7-((2-(2,6-dioxopiperidin-3-yl)-1,3-dioxoisoindolin-4-yl)amino)heptyl)-6-methoxy-9H-pyrimido[4,5-b]indole-2-carboxamide]
times more potent than 10 in cell growth inhibition ([2]; comparator 10): 10 times

Compound: 4-((3-Cyclopropyl-1-ethyl-1H-pyrazol-5-yl)amino)-7-(3,5-dimethylisoxazol-4-yl)-N-(2-((2-(2,6-dioxopiperidin-3-yl)-1,3-dioxoisoindolin-4-yl)amino)ethyl)-6-methoxy-9H-pyrimido[4,5-b]indole-2-carboxamide [Compound 17]
times less potent than 15 in cell growth inhibition ([2]; comparator 15): 10 times
